According to ChEMBL document CHEMBL2062515, “Synthesis and evaluation of novel radioligands for positron emission tomography imaging of metabotropic glutamate receptor subtype 1 (mGluR1) in rodent brain” (J Med Chem, 2012):

How the values were obtained:
Blood [1] = assay: Biodistribution in mouse blood at 4.8 MBq/140 uL, iv after 5 mins by gamma counting; type: ADME, organism-based; settings: in vivo
In short: (§1)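 Mice received the radioligand in saline by tail vein (4.8 MBq/140 μL, 40 pmol). Four mice per time point were killed by cervical dislocation at 1, 5, 15, 30 and 60 min. Tissues were removed quickly and counted in an autogamma counter. Data are decay-corrected % injected dose per gram of wet tissue, mean ± SE, n = 4.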

Heart [2] = assay: Biodistribution in mouse heart at 4.8 MBq/140 uL, iv after 60 mins by gamma counting; type: ADME, organism-based; settings: in vivo, 1 h; in short: as §1
Kidney [3] = assay: Biodistribution in mouse kidney at 4.8 MBq/140 uL, iv after 1 min by gamma counting; type: ADME, organism-based; settings: in vivo; in short: as §1
[4] = Ratio of drug uptake in cerebellum to pons of Sprague-Dawley rat at 16 MBq administered as bolus infusion; settings: in vivo, iv
Liver [5] = assay: Biodistribution in mouse liver at 4.8 MBq/140 uL, iv after 30 mins by gamma counting; type: ADME, organism-based; settings: in vivo, 0.5 h; in short: as §1
Muscle tissue [6] = assay: Biodistribution in mouse muscle at 4.8 MBq/140 uL, iv after 1 min by gamma counting; type: ADME, organism-based; settings: in vivo; in short: as §1
Mus musculus [7] = assay: Biodistribution in mouse small intestine at 4.8 MBq/140 uL, iv after 5 mins by gamma counting; type: ADME, organism-based; settings: in vivo
In short: (§2)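 [¹¹C]radioligand in saline (4.8 MBq/140 μL, 40 pmol) injected via tail vein; four mice per time point killed by cervical dislocation at 1, 5, 15, 30, 60 min. Tissues (small intestine including contents) removed, counted in autogamma counter, decay-corrected, expressed as % injected dose per gram wet tissue; mean SE, n = 4.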

Muscle tissue [8] = assay: Biodistribution in mouse muscle at 4.8 MBq/140 uL, iv after 15 mins by gamma counting; type: ADME, organism-based; settings: in vivo, 0.25 h; in short: as §1
Mus musculus [9] = assay: Biodistribution in mouse testis at 4.8 MBq/140 uL, iv after 5 mins by gamma counting; type: ADME, organism-based; settings: in vivo; in short: as §2
Spleen = assay: Biodistribution in mouse spleen at 4.8 MBq/140 uL, iv after 1 min by gamma counting; type: ADME, organism-based; settings: in vivo; in short: as §2
Mus musculus [10] = assay: Biodistribution in mouse small intestine at 4.8 MBq/140 uL, iv after 60 mins by gamma counting; type: ADME, organism-based; settings: in vivo, 1 h; in short: as §2
Heart [11] = assay: Biodistribution in mouse heart at 4.8 MBq/140 uL, iv after 15 mins by gamma counting; type: ADME, organism-based; settings: in vivo, 0.25 h; in short: as §1
Thalamus = assay: Drug uptake in Sprague-Dawley rat thalamus at 16 MBq administered as bolus infusion after 90 mins by PET analysis; type: ADME, organism-based; settings: in vivo, iv, 1.5 h
Blood [12] = assay: Biodistribution in mouse blood at 4.8 MBq/140 uL, iv after 60 mins by gamma counting; type: ADME, organism-based; settings: in vivo, 1 h; in short: as §1
Striatum [13] = assay: Drug uptake in Sprague-Dawley rat striatum at 16 MBq administered as bolus infusion after 90 mins by PET analysis; type: ADME, organism-based; settings: in vivo, iv, 1.5 h
Liver [14] = assay: Biodistribution in mouse liver at 4.8 MBq/140 uL, iv after 15 mins by gamma counting; type: ADME, organism-based; settings: in vivo, 0.25 h; in short: as §1
Plasma = assay: Metabolic stability in Sprague-Dawley rat plasma assessed as compound remaining after 90 mins; type: ADME, cell-free; settings: 1.5 h
Striatum [15] = assay: Drug uptake in Sprague-Dawley rat striatum at 17 MBq administered as bolus infusion by PET analysis in presence of N-[4-[6-(isopropylamino)pyrimidin-4-yl]-1,3-thiazol-2-yl]-4-methoxy-N-methylbenzamide; type: ADME, organism-based; settings: in vivo, iv
Kidney [16] = assay: Biodistribution in mouse kidney at 4.8 MBq/140 uL, iv after 60 mins by gamma counting; type: ADME, organism-based; settings: in vivo, 1 h; in short: as §1
Blood [17] = assay: Biodistribution in mouse blood at 4.8 MBq/140 uL, iv after 15 mins by gamma counting; type: ADME, organism-based; settings: in vivo, 0.25 h; in short: as §1
Cerebellum = assay: Drug uptake in wild type mouse cerebellum at 17 MBq, iv up to 60 mins by PET analysis; type: ADME, organism-based; settings: in vivo, 1 h
Kidney [18] = assay: Biodistribution in mouse kidney at 4.8 MBq/140 uL, iv after 30 mins by gamma counting; type: ADME, organism-based; settings: in vivo, 0.5 h; in short: as §1
Brain = assay: Drug uptake in mGluR1 knockout mouse brain at 17 MBq, iv up to 60 mins by PET analysis; type: ADME, organism-based; settings: in vivo, 1 h
Lung [19] = assay: Biodistribution in mouse lung at 4.8 MBq/140 uL, iv after 1 min by gamma counting; type: ADME, organism-based; settings: in vivo; in short: as §1
Lung [20] = assay: Biodistribution in mouse lung at 4.8 MBq/140 uL, iv after 5 mins by gamma counting; type: ADME, organism-based; settings: in vivo; in short: as §1
Lung [21] = assay: Biodistribution in mouse lung at 4.8 MBq/140 uL, iv after 30 mins by gamma counting; type: ADME, organism-based; settings: in vivo, 0.5 h; in short: as §1

## CC(C)Nc1cc(-c2csc(N(C)C(=O)c3ccc(O[11CH3])cc3)n2)ncn1
Blood [1]
  Drug uptake: 1.95 % ID/g
Heart [2]
  Drug uptake: 0.81 % ID/g
Kidney [3]
  Drug uptake: 8.67 % ID/g
[4]
  Ratio: 6.98
Liver [5]
  Drug uptake: 4.68 % ID/g
Muscle tissue [6]
  Drug uptake: 2.04 % ID/g
Mus musculus [7]
  Drug uptake: 4.55 % ID/g
Muscle tissue [8]
  Drug uptake: 0.95 % ID/g
Mus musculus [9]
  Drug uptake: 0.83 % ID/g
Spleen
  Drug uptake: 1.97 % ID/g
Mus musculus [10]
  Drug uptake: 3.97 % ID/g
Heart [11]
  Drug uptake: 1.19 % ID/g
Thalamus
  Drug uptake: 80%
Blood [12]
  Drug uptake: 0.64 % ID/g
Striatum [13]
  Drug uptake: 80%
Liver [14]
  Drug uptake: 5.57 % ID/g
Plasma
  Stability: Unstable
Striatum [15]
  Drug uptake: Not Active
Kidney [16]
  Drug uptake: 2.92 % ID/g
Blood [17]
  Drug uptake: 0.96 % ID/g
Cerebellum
  Drug uptake: Active
Kidney [18]
  Drug uptake: 3.32 % ID/g
Brain
  Drug uptake: Not Active
Lung [19]
  Drug uptake: 5.17 % ID/g
Lung [20]
  Drug uptake: 2.9 % ID/g
Lung [21]
  Drug uptake: 1.92 % ID/g
